Assay results published in publication PMC7178755 (Toxicology and applied pharmacology, 2019).
Where “and” joins values, the source holds several entries; their conditions need not be identical. Equal values may be shown once.

Key:
[1] = Plasma toxicokinetics after single gavage administration in rats; assay type: in vivo, Harlan Sprague Dawley rats; settings: male, Hsd:Sprague Dawley SD, rat, plasma, po, plasma
[2] = Plasma toxicokinetics after single gavage administration in mice; assay type: in vivo, B6C3F1/N mice; settings: for half-life / AUC(0-inf) / Cmax / Tmax / bioavailability: 34 mg/kg; for bioavailability: AUC/Dose (oral) ÷ AUC/Dose (IV) x 100
[3] = Gavage toxicokinetics, summary statements over rats and mice; assay type: in vivo; settings: rat, mouse, plasma, po
Summary of the method: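 Single gavage doses in corn oil were given to male and female rats (9–10 wk; 34, 110, 340 mg/kg) and B6C3F1/N mice (10–11 wk; 34 mg/kg), with a 34 mg/kg IV tail-vein reference. Plasma was sampled from 5 min to 48 h. Free and total (enzyme-deconjugated) test compound was quantitated. F = dose-adjusted oral/IV free AUC0−∞; half-life taken as K10 half-life from compartmental fits.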

[4] = system: hepatocytes from humans and rodents; settings: ref Waidyanatha et al., 2015, cited from earlier work
[5] = rat uterotrophic assay; administered orally; ref Conley et al., 2016; cited from earlier work
[6] = Plasma toxicokinetics after single intravenous administration in mice; assay type: in vivo, B6C3F1/N mice; settings: for AUC(0-inf) / Cmax / Vd / half-life: B6C3F1/N, mouse, iv, 34 mg/kg; for half-life / Cl1 / Cl2 / K12 / K21 / V1 / V2: free BPAF, 34 mg/kg IV, mean (SE)
[7] = female, B6C3F1/N, mouse, plasma, po
[8] = free BPAF, female B6C3F1/N mice, 34 mg/kg gavage
[9] = free BPAF, female mice, 34 mg/kg gavage, plasma, mean (SE)
[10] = free BPAF, male mice, 34 mg/kg gavage, plasma, mean (SE)
[11] = male, B6C3F1/N, mouse, plasma, po

Oc1ccc(C(c2ccc(O)cc2)(C(F)(F)F)C(F)(F)F)cc1 [BPAF, Bisphenol AF] showed a half-life ([1]; 34 mg/kg, K10 Half-Life, free BPAF, male rats, 34 mg/kg gavage, mean (SE)) of 1.85 h, an AUC(0-inf) ([1]; 110 mg/kg) of 1230 ng·h/mL and a Cmax ([1]; 110 mg/kg) of 142 ng/mL. For the same molecule, the Tmax ([1]; 110 mg/kg) was 1.43 h, the AUC(0-inf) ([1]; 340 mg/kg) was 4830 ng·h/mL and the Cmax ([1]; 340 mg/kg) was 552 ng/mL. For the same molecule, the Tmax ([1]; 340 mg/kg) was 2.2 h, the half-life ([2]; both, B6C3F1/N, mouse, plasma, po, elimination half-life, free BPAF, male and female mice, 34 mg/kg gavage) was at most 4.22 h and the AUC(0-inf) [2, 7] was 495 ng·h/mL and 1.47 µM·h. For the same molecule, the Cmax [2, 7] was 105 ng/mL and 313 nM, the Tmax [2, 7] was 0.342 h and the half-life ([2]; female, B6C3F1/N, mouse, plasma, po, Alpha Half-life, free BPAF, female mice, 34 mg/kg gavage, mean (SE)) was 0.209 h. For the same molecule, the half-life ([2]; female, B6C3F1/N, mouse, plasma, po, Beta Half-life, free BPAF, female mice, 34 mg/kg gavage, mean (SE)) was 9.02 h, the bioavailability ([2]; female, B6C3F1/N, mouse, plasma, po, Bioavailability, free BPAF, Female Mice, 34 mg/kg gavage) was 3% and the half-life ([2]; female, B6C3F1/N, mouse, plasma, po, K10 Half-Life, free BPAF, female mice, 34 mg/kg gavage, mean (SE)) was 1.33 h. For the same molecule, the bioavailability ([2]; free BPAF, Female Mice, 34 mg/kg gavage) was 3.13%, the bioavailability ([2]; free BPAF, Male Mice, 34 mg/kg gavage) was 5.64% and the “Dose-normalized AUC0−∞” value [2, 8] was 14.6 (nmol.h/mL)/(mmol/kg). For the same molecule, the “Dose-normalized Cmax” value [2, 8] was 3.099 (nmol/mL)/(mmol/kg), the Cl1_F [2, 9] was 68.7 (22.5) L/h/kg and the Cl2_F [2, 9] was 313 (17400) L/h /kg. For the same molecule, the K12 [2, 9] was 2.38 (899) 1/h, the K21 [2, 9] was 0.487 (0.497) 1/h and the V1_F [2, 9] was 131 (42200) L/kg. For the same molecule, the V2_F [2, 9] was 642 (35300) L/kg, the Cl1_F [2, 10] was 80.0 (22.5) L/h/kg and the Cl2_F [2, 10] was 13.2 (226) L/h /kg. The K12 [2, 10] was 0.0271 (0.476) 1/h, the K21 [2, 10] was 0.369 (5.1) 1/h and the V1_F [2, 10] was 487 (238) L/kg. It also gave an AUC(0-inf) [2, 11] of 425 ng·h/mL, a Cmax [2, 11] of 64.1 ng/mL and a Tmax [2, 11] of 0.455 h. It also gave a half-life ([2]; male, B6C3F1/N, mouse, plasma, po, Alpha Half-life, free BPAF, male mice, 34 mg/kg gavage, mean (SE)) of 1.67 h, a half-life ([2]; male, B6C3F1/N, mouse, plasma, po, Beta Half-life, free BPAF, male mice, 34 mg/kg gavage, mean (SE)) of 4.73 h and a bioavailability ([2]; male, B6C3F1/N, mouse, plasma, po, Bioavailability, free BPAF, Male Mice, 34 mg/kg gavage) of about 6%. For the same molecule, the half-life ([2]; male, B6C3F1/N, mouse, plasma, po, K10 Half-Life, free BPAF, male mice, 34 mg/kg gavage, mean (SE)) was 4.22 h, the half-life ([3]; Hsd:Sprague Dawley SD (rats), B6C3F1/N (mice)) was at most 4.22 h and the half-life ([3]; female, Harlan Sprague Dawley (rats) and B6C3F1/N (mice), 34 mg/kg) was about 9 h. The “clearance compared with BPA” value ([4]; hepatocytes from humans and rodents, in vitro) was “cleared more slowly than BPA”, the “clearance rank order between species” value ([4]; hepatocytes in vitro) was “rat > mouse > human” and the ED50 [5] was 209.1 mg/kg/day. For the same molecule, the AUC(0-inf) ([6]; female) was 15800 ng·h/mL, the Cmax ([6]; female) was 92300 ng/mL and the Vd ([6]; female) was 1.36 L/kg. It also gave a half-life ([6]; female, Alpha half-life, female mice) of 0.106 h, a half-life ([6]; female, Beta half-life, female mice) of 3.03 h and a half-life ([6]; female, K10 Half-Life, female mice) of 0.119 h. For the same molecule, the Cl1 ([6]; female mice) was 2.15 (0.426) L/h/kg, the Cl2 ([6]; female mice) was 0.256 (0.108) L/h /kg and the K12 ([6]; female mice) was 0.696 (0.190) 1/h. The K21 ([6]; female mice) was 0.257 (0.0225) 1/h, the V1 ([6]; female mice) was 0.368 (0.129) L/kg and the V2 ([6]; female mice) was 0.995 (0.388) L/kg. For the same molecule, the Cl1 ([6]; male mice) was 4.51 (0.547) L/h/kg, the Cl2 ([6]; male mice) was 0.860 (0.324) L/h /kg and the K12 ([6]; male mice) was 0.189 (0.0802) 1/h. The K21 ([6]; male mice) was 0.227 (0.0304) 1/h, the V1 ([6]; male mice) was 4.54 (1.06) L/kg and the V2 ([6]; male mice) was 3.78 (1.10) L/kg. For the same molecule, the AUC(0-inf) ([6]; male) was 7540 ng·h/mL, the Cmax ([6]; male) was 7490 ng/mL and the Vd ([6]; male) was 8.32 L/kg. It also gave a half-life ([6]; male, Alpha half-life, male mice) of 0.566 h, a half-life ([6]; male, Beta half-life, male mice) of 3.76 h and a half-life ([6]; male, K10 Half-Life, male mice) of 0.698 h.
